Test results published in ChEMBL document CHEMBL3046951, “Volatile constituents from the leaves of Callicarpa japonica Thunb. and their antibacterial activities” (2004).

Experiments:
Format in all cases: functional
Vibrio parahaemolyticus [1] = assay: Antimicrobial activity against Vibrio parahaemolyticus ATCC 33844 assessed as growth inhibition rate at 4.64 mg/l after 72 hr by spectrophotometry; conditions: ATCC 33844, 72 h, read-out: GI
Bacillus cereus [2] = assay: Antimicrobial activity against Bacillus cereus ATCC 11778 assessed as growth inhibition rate at 4.64 mg/l after 72 hr by spectrophotometry; conditions: ATCC 11778, 72 h, read-out: GI
In short: (§1)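 Pure volatile compounds (purity >95%; one at 90%) were tested against B. cereus ATCC 11778. The strain was grown at 30 °C in nutrient broth for 24 h, then subcultured for 18 h. Optical density was read in a Bioscreen C every 24 h for 72 h, with 10% Tween 80 as the control.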

Staphylococcus aureus [3] = assay: Antimicrobial activity against Staphylococcus aureus ATCC 25923 assessed as growth inhibition rate at 4.64 mg/l after 72 hr by spectrophotometry; conditions: ATCC 25923, 72 h, read-out: GI
Salmonella typhimurium [4] = assay: Antimicrobial activity against Salmonella enterica subsp. enterica serovar Typhimurium ATCC 14028 assessed as growth inhibition rate at 4.64 mg/l after 72 hr by spectrophotometry; conditions: ATCC 14028, 72 h, read-out: GI
In short: (§2)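 Salmonella Typhimurium ATCC 14028 grown in nutrient broth at 30 °C, precultured 24 h, then subcultured 1:100 for 18 h before testing. Single volatile compounds (>95% pure) were added. OD was read every 24 h over 72 h in a Bioscreen C, with 10% Tween 80 as the comparison control.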

Escherichia coli [5] = assay: Antimicrobial activity against Escherichia coli O157:H7 ATCC 43894 assessed as growth inhibition rate at 4.64 mg/l after 72 hr by spectrophotometry; conditions: O157:H7 ATCC 43894, 72 h, read-out: GI
Listeria monocytogenes [6] = assay: Antimicrobial activity against Listeria monocytogenes ATCC 19111 assessed as growth inhibition rate at 4.64 mg/l after 72 hr by spectrophotometry; conditions: ATCC 19111, 72 h, read-out: GI
In short: (§3)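 L. monocytogenes was grown at 30 °C in tryptic soy broth, subcultured for 18 h, and exposed to pure volatile compounds (>95% purity). Growth was followed by Bioscreen C optical density every 24 h for 72 h against a 10% Tween 80 control.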

Bacillus cereus [7] = assay: Antimicrobial activity against Bacillus cereus ATCC 11778 assessed as growth inhibition rate at 143.24 mg/l after 72 hr by spectrophotometry; conditions: ATCC 11778, 72 h, read-out: GI; in short: as §1
Escherichia coli [8] = assay: Antimicrobial activity against Escherichia coli O157:H7 ATCC 43894 assessed as growth inhibition rate at 143.24 mg/l after 72 hr by spectrophotometry; conditions: O157:H7 ATCC 43894, 72 h, read-out: GI
Salmonella typhimurium [9] = assay: Antimicrobial activity against Salmonella enterica subsp. enterica serovar Typhimurium ATCC 14028 assessed as growth inhibition rate at 143.24 mg/l after 72 hr by spectrophotometry; conditions: ATCC 14028, 72 h, read-out: GI; in short: as §2
Listeria monocytogenes [10] = assay: Antimicrobial activity against Listeria monocytogenes ATCC 19111 assessed as growth inhibition rate at 143.24 mg/l after 72 hr by spectrophotometry; conditions: ATCC 19111, 72 h, read-out: GI; in short: as §3
Staphylococcus aureus [11] = assay: Antimicrobial activity against Staphylococcus aureus ATCC 25923 assessed as growth inhibition rate at 143.24 mg/l after 72 hr by spectrophotometry; conditions: ATCC 25923, 72 h, read-out: GI
Vibrio parahaemolyticus [12] = assay: Antimicrobial activity against Vibrio parahaemolyticus ATCC 33844 assessed as growth inhibition rate at 143.24 mg/l after 72 hr by spectrophotometry; conditions: ATCC 33844, 72 h, read-out: GI
Escherichia coli [13] = assay: Antimicrobial activity against Escherichia coli O157:H7 ATCC 43894 assessed as growth inhibition rate at 1.2 mg/l after 72 hr by spectrophotometry; conditions: O157:H7 ATCC 43894, 72 h, read-out: GI
Listeria monocytogenes [14] = assay: Antimicrobial activity against Listeria monocytogenes ATCC 19111 assessed as growth inhibition rate at 1.2 mg/l after 72 hr by spectrophotometry; conditions: ATCC 19111, 72 h, read-out: GI
In short: (§4)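 Authentic volatiles (>95% purity; 2,4-heptadienal 90%) tested against 18 h subcultures. Growth media: E. coli O157:H7 and S. aureus in tryptic soy broth at 37 °C; L. monocytogenes in tryptic soy broth at 30 °C; V. parahaemolyticus in tryptic soy broth + 3% NaCl at 37 °C; S. typhimurium in nutrient broth at 30 °C. Bioscreen C OD every 24 h for 72 h versus 10% Tween 80 control.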

Bacillus cereus [15] = assay: Antimicrobial activity against Bacillus cereus ATCC 11778 assessed as growth inhibition rate at 1.2 mg/l after 72 hr by spectrophotometry; conditions: ATCC 11778, 72 h, read-out: GI
In short: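 Pure volatile compounds (>95% purity; 2,4-heptadienal 90%) identified in the leaf extract were tested against B. cereus ATCC 11778 in nutrient broth at 30 °C. The inoculum was grown 24 h, then subcultured (0.1 mL into 9.9 mL) for 18 h. Optical density was read in a Bioscreen C every 24 h for 72 h against a 10% Tween 80 control.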

Staphylococcus aureus [16] = assay: Antimicrobial activity against Staphylococcus aureus ATCC 25923 assessed as growth inhibition rate at 1.2 mg/l after 72 hr by spectrophotometry; conditions: ATCC 25923, 72 h, read-out: GI; in short: as §4
Salmonella typhimurium [17] = assay: Antimicrobial activity against Salmonella enterica subsp. enterica serovar Typhimurium ATCC 14028 assessed as growth inhibition rate at 1.2 mg/l after 72 hr by spectrophotometry; conditions: ATCC 14028, 72 h, read-out: GI; in short: as §4
Vibrio parahaemolyticus [18] = assay: Antimicrobial activity against Vibrio parahaemolyticus ATCC 33844 assessed as growth inhibition rate at 1.2 mg/l after 72 hr by spectrophotometry; conditions: ATCC 33844, 72 h, read-out: GI; in short: as §4

Compound: C[C@@H]1CC[C@@H]2[C@@H]1[C@H]1[C@@H](CC[C@@]2(C)O)C1(C)C [GLOBULOL]
- inhibition of growth at 4.64 µg/mL (Vibrio parahaemolyticus [1]): 0%
- inhibition of growth at 4.64 µg/mL (Bacillus cereus [2]): 1.9%
- inhibition of growth at 4.64 µg/mL (Staphylococcus aureus [3]): 8.3%
- inhibition of growth at 4.64 µg/mL (Salmonella typhimurium [4]): 0.8%
- inhibition of growth at 4.64 µg/mL (Escherichia coli [5]): 0%
- inhibition of growth at 4.64 µg/mL (Listeria monocytogenes [6]): 6.3%

Compound: C=C1CC[C@@H]2[C@H]([C@@H]3[C@H](C)CC[C@@H]13)C2(C)C [(-)-AROMADENDRENE II]
- inhibition of growth at 143.24 µg/mL (Bacillus cereus [7]): 72.3%
- inhibition of growth at 143.24 µg/mL (Escherichia coli [8]): 24.2%
- inhibition of growth at 143.24 µg/mL (Salmonella typhimurium [9]): 36.4%
- inhibition of growth at 143.24 µg/mL (Listeria monocytogenes [10]): 28%
- inhibition of growth at 143.24 µg/mL (Staphylococcus aureus [11]): 61.5%
- inhibition of growth at 143.24 µg/mL (Vibrio parahaemolyticus [12]): 45.6%

Compound: CC=O
- inhibition of growth at 1.2 µg/mL (Escherichia coli [13]): 5.3%
- inhibition of growth at 1.2 µg/mL (Listeria monocytogenes [14]): 10%
- inhibition of growth at 1.2 µg/mL (Bacillus cereus [15]): 1.2%
- inhibition of growth at 1.2 µg/mL (Staphylococcus aureus [16]): 2.8%
- inhibition of growth at 1.2 µg/mL (Salmonella typhimurium [17]): 15.4%
- inhibition of growth at 1.2 µg/mL (Vibrio parahaemolyticus [18]): 11.1%
